# The source made the active and inactive calls. The rule behind the calls is not given here.
# Columns and labels:
# Staphylococcus aureus [1] = test: AUBKC (0 to 24 hrs) in methicillin-resistant Staphylococcus aureus 33829 infected in in vitro pharmacokinetic model at 750 mg, iv every 8 hrs using 10^6 CFU/ml inoculum; type: functional
# Method in brief: (§1)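 Single-compartment dilutional in vitro PK model at 37°C in 10% Mueller-Hinton broth, stirred, flow 132 ml/h. […] Inoculum 10^6 CFU/ml added 45 min before dosing, or 10^8 CFU/ml run overnight. Viable counts with β-lactamase neutralisation. AUBKC by log-linear trapezoidal rule, at least triplicate.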
# Staphylococcus aureus [2] = test: AUBKC (0 to 24 hrs) in methicillin-resistant Staphylococcus aureus 33820 infected in in vitro pharmacokinetic model at 750 mg, iv every 8 hrs using 10^6 CFU/ml inoculum; type: functional; method in brief: as §1
# Staphylococcus aureus [3] = test: AUBKC (0 to 48 hrs) in methicillin-resistant Staphylococcus aureus 33827 infected in in vitro pharmacokinetic model at 750 mg, iv every 8 hrs using 10^6 CFU/ml inoculum; type: functional; method in brief: as §1
# Staphylococcus aureus [4] = test: Antibacterial activity against methicillin-resistant Staphylococcus aureus 33922 infected in in vitro pharmacokinetic model assessed as reduction in viable count at 750 mg, iv every 8 hrs measured after 24 hrs using 10^8 CFU/ml inoculum; type: functional
# Staphylococcus aureus [5] = test: Antibacterial activity against methicillin-resistant Staphylococcus aureus 33827 infected in in vitro pharmacokinetic model assessed as reduction in viable count at 750 mg, iv every 8 hrs measured after 36 hrs using 10^8 CFU/ml inoculum; type: functional
# Method in brief: (§2)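 Single-compartment dilutional in vitro PK model, 10% Mueller-Hinton broth, 37°C, stirred, dilution 132 ml/h. […] Inoculum 10^6 CFU/ml (added 45 min pre-dose) or 10^8 CFU/ml (run overnight). Viable counts by spiral plating, beta-lactamase neutralization, detection limit 10^2 CFU/ml. At least triplicate.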
# Staphylococcus aureus [6] = test: Antibacterial activity against methicillin-resistant Staphylococcus aureus 33922 infected in in vitro pharmacokinetic model assessed as reduction in viable count at 750 mg, iv every 8 hrs measured after 48 hrs using 10^8 CFU/ml inoculum; type: functional
# Staphylococcus aureus [7] = test: Antibacterial activity against methicillin-resistant Staphylococcus aureus 33815 infected in in vitro pharmacokinetic model assessed as reduction in viable count at 1500 mg, iv every 8 hrs measured after 36 hrs using 10^8 CFU/ml inoculum; type: functional
# Method in brief: (§3)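 PK model at 37°C in 10% MHB. […] A 0.5 McFarland suspension (1 ml) was added and the model run overnight to reach 10^8 CFU/ml before dosing. Counts were spiral-plated on nutrient agar with β-lactamase. Change in log CFU/ml was measured from time 0; at least triplicate.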
# Staphylococcus aureus [8] = test: Antibacterial activity against methicillin-resistant Staphylococcus aureus 33815 infected in in vitro pharmacokinetic model assessed as reduction in viable count at 1500 mg, iv every 8 hrs measured after 48 hrs using 10^8 CFU/ml inoculum; type: functional; method in brief: as §3
# Staphylococcus aureus [9] = test: Antibacterial activity against methicillin-resistant Staphylococcus aureus 33922 infected in in vitro pharmacokinetic model assessed as time required to 99.9% killing at 1500 mg, iv every 8 hrs using 10^8 CFU/ml inoculum; type: functional
# Staphylococcus aureus [10] = test: Antibacterial activity against methicillin-resistant Staphylococcus aureus 33827 infected in in vitro pharmacokinetic model assessed as time required to 99.9% killing at 1500 mg, iv every 8 hrs using 10^8 CFU/ml inoculum; type: functional; method in brief: as §2
# Staphylococcus aureus [11] = test: Antibacterial activity against methicillin-resistant Staphylococcus aureus 33815 infected in in vitro pharmacokinetic model assessed as time required to 99.9% killing at 1500 mg, iv every 8 hrs using 10^8 CFU/ml inoculum; type: functional
# Method in brief: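 T99 and T99.9 were taken as the times for the count to fall 99% or 99.9% from time 0, using serial viable counts over 48 h. Inoculum was 10^8 CFU/ml, grown overnight in the model before dosing.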
# Staphylococcus aureus [12] = test: AUBKC (0 to 24 hrs) in methicillin-resistant Staphylococcus aureus 33815 infected in in vitro pharmacokinetic model at 750 mg, iv every 8 hrs using 10^8 CFU/ml inoculum; type: functional; method in brief: as §1
# Staphylococcus aureus [13] = test: AUBKC (0 to 48 hrs) in against methicillin-resistant Staphylococcus aureus 33815 infected in in vitro pharmacokinetic model at 750 mg, iv every 8 hrs using 10^8 CFU/ml inoculum; type: functional; method in brief: as §1
# Staphylococcus aureus [14] = test: AUBKC (0 to 48 hrs) in methicillin-resistant Staphylococcus aureus 33815 infected in in vitro pharmacokinetic model at 1500 mg, iv every 8 hrs using 10^8 CFU/ml inoculum; type: functional; method in brief: as §1
# Staphylococcus aureus [15] = test: Antibacterial activity against methicillin-resistant Staphylococcus aureus 33922 in in vitro pharmacokinetic model assessed as viable count at 4 times of MIC; type: functional
# Staphylococcus aureus [16] = test: Antibacterial activity against methicillin-resistant Staphylococcus aureus 33815 infected in in vitro pharmacokinetic model assessed as reduction in viable count at 750 mg, iv every 8 hrs measured after 36 hrs using 10^6 CFU/ml inoculum; type: functional
# Method in brief: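 Single-compartment dilutional in vitro PK model, 37°C, stirred, in 10% Mueller-Hinton broth. […] Inoculum 10^6 CFU/ml from a 24-h plate culture was added 45 min before dosing. Viable counts by spiral plating on nutrient agar with β-lactamase neutralization. Log change was taken from time 0; detection limit 10^2 CFU/ml; at least triplicate.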
# Staphylococcus aureus [17] = test: Antibacterial activity against methicillin-resistant Staphylococcus aureus 33921 infected in in vitro pharmacokinetic model assessed as reduction in viable count at 750 mg, iv every 8 hrs measured after 48 hrs using 10^6 CFU/ml inoculum; type: functional
# Staphylococcus aureus [18] = test: Antibacterial activity against methicillin-sensitive Staphylococcus aureus 5956 assessed as viable count at 4 times of MIC after 48 hrs using 10^6 CFU/ml inoculum; type: functional, organism-based
# Staphylococcus aureus [19] = test: Antibacterial activity against methicillin-resistant Staphylococcus aureus 33922 assessed as viable count at 4 times of MIC after 48 hrs using 10^6 CFU/ml inoculum; type: functional, organism-based
# Staphylococcus aureus [20] = test: T>MIC for 1-log drop in count in methicillin-resistant Staphylococcus aureus 33827 in in vitro pharmacokinetic model after 24 hrs using 10^6 CFU/ml inoculum; type: functional
# Staphylococcus aureus [21] = test: T>MIC for 3-log drop in count in methicillin-sensitive Staphylococcus aureus 5956 in in vitro pharmacokinetic model after 24 hrs using 10^6 CFU/ml inoculum; type: functional
# Method in brief: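 Dose-ranging: 7–13 simulated regimens per strain giving T>MIC of 0–100% (MIC from 10% MHB), at 106 or 10^8 CFU/ml as stated.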
# Staphylococcus aureus [22] = test: T>MIC for 4-log drop in count in methicillin-resistant Staphylococcus aureus 33815 in in vitro pharmacokinetic model after 24 hrs using 10^6 CFU/ml inoculum; type: functional
# Staphylococcus aureus [23] = test: T>MIC for 1-log drop in count in methicillin-resistant Staphylococcus aureus 33827 in in vitro pharmacokinetic model after 24 hrs using 10^8 CFU/ml inoculum; type: functional
# Staphylococcus aureus [24] = test: T>MIC for 2-log drop in count in methicillin-resistant Staphylococcus aureus 33922 in in vitro pharmacokinetic model after 24 hrs using 10^8 CFU/ml inoculum; type: functional
# Staphylococcus aureus [25] = test: Antibacterial activity against methicillin-resistant Staphylococcus aureus 33829 infected in in vitro pharmacokinetic model assessed as time required to 99.9% killing at 750 mg, iv every 8 hrs using 10^6 CFU/ml inoculum; type: functional; method in brief: as §2
smiles,measurement,setting,value
C[C@@H](O)[C@H]1C(=O)N2C(C(=O)O)=C(S[C@H]3C[C@@H](C(=O)N4CC[C@H](NC(=O)CNC(=N)N)C4)N(C)C3)[C@H](C)[C@H]12 [TOMOPENEM],AUBC,Staphylococcus aureus [1],25 log10CFU/ml.hr
same,AUBC,Staphylococcus aureus [2],28.6 log10CFU/ml.hr
same,AUBC,Staphylococcus aureus [3],44.9 log10CFU/ml.hr
same,log10CFU/ml,Staphylococcus aureus [4],5
same,log10CFU/ml,Staphylococcus aureus [5],5
same,log10CFU/ml,Staphylococcus aureus [6],5.8
same,log10CFU/ml,Staphylococcus aureus [7],3.9
same,log10CFU/ml,Staphylococcus aureus [8],3.9
same,Time,Staphylococcus aureus [9],24 h
same,Time,Staphylococcus aureus [10],12 h
same,Time,Staphylococcus aureus [11],24 h
same,AUBC,Staphylococcus aureus [12],100 log10CFU/ml.hr
same,AUBC,Staphylococcus aureus [13],119 log10CFU/ml.hr
same,AUBC,Staphylococcus aureus [14],152.6 log10CFU/ml.hr
same,log10CFU/ml,Staphylococcus aureus [15],6
same,log10CFU/ml,Staphylococcus aureus [16],4.2
same,log10CFU/ml,Staphylococcus aureus [17],3.8
same,Activity,Staphylococcus aureus [18],inactive
same,Activity,Staphylococcus aureus [19],inactive
same,fT>MIC,Staphylococcus aureus [20],24.4%
same,fT>MIC,Staphylococcus aureus [21],10.1%
same,fT>MIC,Staphylococcus aureus [22],29.6%
same,fT>MIC,Staphylococcus aureus [23],19.5%
same,fT>MIC,Staphylococcus aureus [24],4.7%
same,Time,Staphylococcus aureus [25],12 h
